PLC-beta3 inh: PLC-beta3 (human) inhibition, primary screen. Q01970. Purified PLC-beta3, fluorogenic substrate, fluorescence. inhibition, % at 12.2 µM. 370,000 compounds, 0.18% hits. AID 720704
DAGLB inhibitor: blocks human DAGLB lipase activity. Q8NCG7. HEK293T DAGLB membrane lysate, EnzChek fluorogenic substrate. inhibition, % at 5.17 µM. 340,000 compounds, 0.059% hits; in the data active = inhibition above about 34%
TbMetRS inhib: Trypanosoma brucei MetRS inhibition; purified T. brucei MetRS, ATP depletion, Kinase-Glo luminescence; inhibition, % at 11.9 µM; 360,000 compounds, 0.4% hits; AID 624268;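 active = inhibition above a per-plate cutoff of the control wells' mean inhibition plus 3 SD, cut at about 5.5% in these data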
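Test system: purified T. brucei MetRS enzyme. Also added: ATP, methionine and E. coli bulk tRNA substrates. Compound: 11.9 µM single point. Schedule: 15 min enzyme-compound preincubation, 2 h reaction, 10 min detection, 25 °C. Signal: luciferase luminescence of residual ATP, Kinase-Glo. Evaluation: percent inhibition versus plate control medians. Controls: DMSO wells, low control.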
PLCg1 inh: PLC-gamma1 (human) inhibition, primary screen; P19174; purified PLC-gamma1, fluorogenic substrate, fluorescence; inhibition, % at 12.2 µM; 370,000 compounds, 0.84% hits; AID 720700; in the data active = inhibition above about 9.5%
HGIII-sPLA2 inh: Blocks human group III sPLA2 activity; Q9NZ20; QFRET BODIPY PC-A2 liposome hydrolysis, fluorescence; inhibition, % at 12.2 µM; 370,000 compounds, 0.56% hits; AID 743126;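 active = inhibition above mean plus 3 SD of compounds lying within the high and low control bounds, cut at about 19% in these data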
PLCgamma1 ctr: PLC-gamma1 inhibition, counter-screen for PLC-beta3 hits; inhibition, % at 12.3 µM; 3,300 compounds, 3.1% hits; purified PLC-gamma1, fluorogenic substrate, fluorescence; shares compounds with PLCg1 inh; in the data active = inhibition above about 9.5%
PLCb3 confirm: human PLC-beta3 inhibition, confirmation | shares compounds with PLCg1 inh | purified PLC-beta3, fluorogenic substrate fluorescence | inhibition, % at 12.3 µM | 3,300 compounds, 1% hits | AID 743261
Hits are given with their value; - = inactive; . = not tested or not shown. Only some compounds are listed: those with a hit (about 1.9% of all), similar ones and a draw of the others. Cut-off read from the data, not from the text of the source, unless noted: active = inhibition above about 11%; inactive = the rest.

SMILES	PLC-beta3 inh	DAGLB inhibitor	TbMetRS inhib	PLCg1 inh	HGIII-sPLA2 inh	PLCgamma1 ctr	PLCb3 confirm
C/C(CC(=O)Nc1ccc([N+](=O)[O-])cc1)=N\NC(=O)c1ccccc1[N+](=O)[O-]	-	-	-	11	-	-	-
COC(=O)COc1ccc(S(=O)(=O)NCc2ccco2)cc1	-	-	-	-	-	.	.
O=C1COc2ccccc2C(c2nnnn2Cc2ccccc2)N1Cc1cccs1 (stereo not given)	-	.	.	-	-	.	.
CC1CC(C)CN(C(=O)C2CCN(c3cncnc3)CC2)C1 (stereo not given)	-	.	.	-	-	.	.
CC(C)CC(=O)OCc1cn(-c2ccccc2)nn1	-	-	-	14.9	-	-	-
COc1ccc2ccccc2c1/C=N/Nc1ccc(Cl)c(C(=O)O)c1	-	-	-	-	-	.	.
CC1Cc2ccccc2N1C(=O)CN1CCN(Cc2ccccc2)CC1 (stereo not given)	-	-	-	9.8	-	-	-
CCCCCCCC(=O)Nc1ccc(S(=O)(=O)Nc2nccs2)cc1	-	-	-	26	-	-	-
CCc1cc2c(nc1CC)CCCN2Cc1ccccc1C(F)(F)F	-	.	.	-	-	.	.
CCC(=O)N1CCc2cc(Br)c(S(=O)(=O)NC3CCN(Cc4ccccc4)CC3)cc21	-	.	.	-	-	.	.
O=C(Nc1ccccc1)c1ccc(S(=O)(=O)NCc2ccco2)cc1	-	-	-	12.6	-	-	-
Cc1ccc(NC(=O)Cc2c(F)cccc2Cl)cc1S(=O)(=O)N1CCOCC1	-	-	-	-	-	.	.
COC(=O)C[C@H]1CC[C@@H]2[C@H](COc3ccc(NC(=O)NCc4ccccc4)cc3C(=O)N2C)O1	-	.	.	-	-	.	.
COC(=O)C1=C(C)NC(=O)NC1c1ccccc1Cl (stereo not given)	-	-	-	11	-	-	-
Cc1c(C#N)c(N)nc(Cl)c1C#N	-	-	-	-	-	.	.
C#CCn1c(S(=O)(=O)Cc2ccc(C)cc2)nc(-c2ccccc2)c1-c1ccccc1	-	-	-	10	-	-	-
CC1(C)CC(=O)C=C(Nc2ccccc2N)C1	-	-	-	-	-	.	.
O=C(NCc1ccc(F)cc1)c1cc2c(s1)CCCC2	14.6	-	-	15.7	-	-	11.2
Cc1onc(-c2ccccc2Cl)c1C(=O)OCn1nnc2ccccc2c1=O	-	-	-	11	-	-	-
Cc1[nH]n(-c2ccccc2)c(=O)c1CCOC(=O)c1cccc(C(F)(F)F)c1	-	-	-	11	-	-	-
O=S1(=O)N[C@H](c2ccccc2)COc2cc(Br)ccc21	-	.	.	-	-	.	.
Cc1ccsc1C(=O)N1CCCC(C)(C(=O)NS(=O)(=O)C2CC2)C1 (stereo not given)	-	.	-	9.8	-	-	-
COC(=O)C[C@@H]1CC[C@H]2[C@H](COc3ccc(NC(=O)Nc4ccc(Cl)cc4)cc3C(=O)N2C)O1	-	.	.	-	-	.	.
Cc1cccc(NC(=S)N(Cc2cccc(Br)c2)CC2CCC(C(=O)O)CC2)c1 (stereo not given)	-	-	-	11	-	-	-
CCn1c(Cc2cccs2)nnc1SCC(=O)Nc1ccc2c(c1)OCCO2	-	.	.	-	-	.	.
SMILES	PLC-beta3 inh	DAGLB inhibitor	TbMetRS inhib	PLCg1 inh	HGIII-sPLA2 inh	PLCgamma1 ctr	PLCb3 confirm
O=C(Cn1cccc1C(=O)c1ccccc1)NCc1ccc(Cl)cc1	-	-	-	-	-	.	.
Cc1ncc(CN2CCCC(C(=O)Nc3ccc(-c4cscn4)cc3)C2)cn1 (stereo not given)	-	-	-	-	-	.	.
O=C(O)C(C(=O)O)=C1C2CC3CC(C2)CC1C3	-	-	-	11	-	-	-
O=C(NCc1cccs1)NC1CCCCC1	-	-	-	9.8	-	-	-
O=C(Cc1noc2ccccc12)NNC(=S)Nc1ccccc1	-	-	-	-	-	.	.
O=C(CSc1ccc(Cl)cc1Cl)N1CCC(c2nc3ccccc3s2)CC1	-	-	-	11	-	-	-
CC(C)(C)NCc1ccccc1OCc1cccs1	11	-	-	13	-	-	-

Screening results: PubChem BioAssay, The Scripps Research Institute Molecular Screening Center
